Experimental data reported in ChEMBL document CHEMBL4406880, “Design, synthesis, and bioactivity of dihydropyrimidine derivatives as kinesin spindle protein inhibitors” (Bioorg Med Chem, 2019).

Columns and labels:
[1] = Inhibition of kinesin (unknown origin) assessed as reduction in ATPase activity using microtubule as substrate measured for 5 to mins; parameters: species or system Homo sapiens
HeLa = test: Antiproliferative activity against human HeLa cells assessed as growth percentage incubated for 72 hrs by XTT assay; assay type: functional, cell-based
MCF7 = test: Antiproliferative activity against human MCF7 cells assessed as growth percentage incubated for 72 hrs by XTT assay; assay type: functional, cell-based; conditions: MCF7, 72 h
[2] = Growth inhibition of human HEK293 cells assessed as cell viability at 0.39 ug incubated for 48 hrs by MTT assay relative to control; assay type: cell-based; conditions: read-out: Activity
[3] = Growth inhibition of human HEK293 cells assessed as cell viability at 25 ug incubated for 48 hrs by MTT assay relative to control; assay type: cell-based; conditions: read-out: Activity
[4] = Growth inhibition of human HEK293 cells assessed as cell viability at 100 ug incubated for 48 hrs by MTT assay relative to control; assay type: cell-based; conditions: read-out: Activity
[5] = Growth inhibition of human HEK293 cells assessed as cell viability at 1.56 ug incubated for 48 hrs by MTT assay relative to control; assay type: cell-based; conditions: read-out: Activity
[6] = Growth inhibition of human HEK293 cells assessed as cell viability at 6.25 ug incubated for 48 hrs by MTT assay relative to control; assay type: cell-based; conditions: read-out: Activity
SNB-75 [7] = test: Cell cycle arrest in human SNB75 cells assessed as accumulation in G2/M phase at 2 uM incubated for 24 hrs by propidium iodide based flow cytometry (reference value: 10.46 %); assay type: functional
Procedure, shortened: (§1)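 SNB-75 cells were exposed to 2 µM for 24 h at 37 °C, 5% CO2, then washed with PBS and fixed in 70% ethanol on ice for 15 min. They were stained 1 h at room temperature with 50 µg/mL propidium iodide, 0.1 mg/mL RNase A and 0.05% Triton X-100. DNA content was read by flow cytometry to give the % of cells in pre-G1, G0/G1, S and G2/M.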

SNB-75 [8] = test: Cell cycle arrest in human SNB75 cells assessed as accumulation in preG1 phase at 2 uM incubated for 24 hrs by propidium iodide based flow cytometry (reference value: 1.85 %); assay type: functional; procedure, shortened: as §1
MDA-MB-435 [9] = test: Induction of apoptosis in human MDA-MB-435 cells assessed as active caspase 3 level incubated for 2 hrs by ELISA (reference value: 1); assay type: functional
Procedure, shortened: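 Active caspase-3 was measured by human sandwich ELISA. Samples were incubated on the plate for 2 h at room temperature. This was followed by 1 h with detection antibody, 30 min with anti-rabbit IgG-HRP, and 30 min with chromogen, with all steps at room temperature. Absorbance was read at 450 nm, and levels were read from a standard curve.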

SNB-75 [10] = test: Induction of apoptosis in human SNB75 cells assessed as early apoptotic cells at 2 uM incubated for 24 hrs by annexin V FITC and propidium iodide based flow cytometry (reference value: 0.82 %); assay type: functional
SNB-75 [11] = test: Cell cycle arrest in human SNB75 cells assessed as accumulation in S phase at 2 uM incubated for 24 hrs by propidium iodide based flow cytometry (reference value: 33.92 %); assay type: functional; procedure, shortened: as §1
SNB-75 [12] = test: Induction of apoptosis in human SNB75 cells assessed as necrosis at 2 uM incubated for 24 hrs by annexin V FITC and propidium iodide based flow cytometry (reference value: 0.44 %); assay type: functional
SNB-75 [13] = test: Induction of apoptosis in human SNB75 cells assessed as late apoptotic cells at 2 uM incubated for 24 hrs by annexin V FITC and propidium iodide based flow cytometry (reference value: 0.59 %); assay type: functional
[14] = biological target: Kinesin-like protein KIF11 (Homo sapiens, UniProt P52732); test: Inhibition of recombinant human His-tagged Eg5 (1 to 368 residues) assessed as reduction in ATPase activity by […] based assay
MDA-MB-435 [15] = test: Induction of apoptosis in human MDA-MB-435 cells assessed as active caspase 9 level incubated for 2 hrs by ELISA (reference value: 1); assay type: functional
Procedure, shortened: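 Caspase-9 was measured by human ELISA on cell lysates, with samples in duplicate. Samples were incubated with detection antibody for 2 h at room temperature. This was followed by 1 h with anti-rabbit IgG-HRP and 10 min with TMB substrate. After a stop solution, absorbance was read at 450 nm.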

SNB-75 [16] = test: Cell cycle arrest in human SNB75 cells assessed as accumulation in G0/G1 phase at 2 uM incubated for 24 hrs by propidium iodide based flow cytometry (reference value: 55.62 %); assay type: functional; procedure, shortened: as §1

Kinesin-like protein KIF11, sequence (P52732 whole entry, the tested form may be a part): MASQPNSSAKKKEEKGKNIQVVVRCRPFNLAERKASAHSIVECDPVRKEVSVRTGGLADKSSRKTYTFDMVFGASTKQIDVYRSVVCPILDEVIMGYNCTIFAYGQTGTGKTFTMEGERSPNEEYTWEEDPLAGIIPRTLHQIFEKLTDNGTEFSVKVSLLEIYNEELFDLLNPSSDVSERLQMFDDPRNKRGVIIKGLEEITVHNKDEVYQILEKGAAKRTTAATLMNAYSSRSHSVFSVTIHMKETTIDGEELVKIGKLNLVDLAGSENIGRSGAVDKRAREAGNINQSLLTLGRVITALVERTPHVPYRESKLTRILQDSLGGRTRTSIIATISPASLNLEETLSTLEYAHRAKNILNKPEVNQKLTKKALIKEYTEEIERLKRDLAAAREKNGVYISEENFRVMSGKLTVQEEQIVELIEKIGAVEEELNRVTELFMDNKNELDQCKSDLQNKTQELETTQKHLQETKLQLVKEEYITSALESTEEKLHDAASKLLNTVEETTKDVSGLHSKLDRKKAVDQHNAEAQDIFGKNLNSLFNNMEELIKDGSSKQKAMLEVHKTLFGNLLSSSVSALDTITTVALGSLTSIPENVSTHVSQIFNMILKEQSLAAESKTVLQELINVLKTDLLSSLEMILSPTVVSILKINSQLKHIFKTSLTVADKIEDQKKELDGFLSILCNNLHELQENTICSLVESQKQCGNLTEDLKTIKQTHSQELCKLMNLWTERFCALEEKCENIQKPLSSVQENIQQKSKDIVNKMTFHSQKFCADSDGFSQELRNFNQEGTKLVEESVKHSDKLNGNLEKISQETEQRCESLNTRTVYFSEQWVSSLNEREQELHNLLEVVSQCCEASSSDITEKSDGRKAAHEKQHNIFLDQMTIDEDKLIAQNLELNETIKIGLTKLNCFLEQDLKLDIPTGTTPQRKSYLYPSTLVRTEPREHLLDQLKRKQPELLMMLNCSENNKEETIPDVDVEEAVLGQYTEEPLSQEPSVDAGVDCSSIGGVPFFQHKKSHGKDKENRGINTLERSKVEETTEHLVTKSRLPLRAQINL

Structure (SMILES): CC1=C(C(=O)c2ccccc2)C(c2cccc(O)c2)NC(=S)N1C (centres undefined)
- IC50 [1]: 0.1 µM

Structure (SMILES): CC1=C(C(=O)OCc2ccccc2)C(c2ccco2)NC(=O)N1 (centres undefined)
- IC50 (HeLa): 40 µM
- IC50 (MCF7): 55 µM

Structure (SMILES): COc1cccc2c1C(=O)c1c(O)c3c(c(O)c1C2=O)C[C@@](O)(C(=O)CO)C[C@@H]3O[C@H]1C[C@H](N)[C@H](O)[C@H](C)O1 [DOXORUBICIN]
- viability at 48 h, 0.39 ug [2]: 75.1%
- viability at 48 h, 25 ug [3]: 43.6%
- viability at 48 h, 100 ug [4]: 33.8%
- viability at 48 h, 1.56 ug [5]: 64.7%
- viability at 48 h, 6.25 ug [6]: 55.2%

Structure (SMILES): CCOC(=O)C1=C(C)NC(=S)NC1c1cccc(O)c1 (centres undefined) [MONASTROL]
- Activity (SNB-75 [7]): 41.26%
- Activity (SNB-75 [8]): 22.58%
- fold change (FC) (MDA-MB-435 [9]): 6.9
- IC50 [1]: 20 µM
- Activity (SNB-75 [10]): 4.72%
- Activity (SNB-75 [11]): 29.18%
- Activity (SNB-75 [12]): 2.32%
- Activity (SNB-75 [13]): 15.54%
- IC50 [14]: 20 µM
- fold change (FC) (MDA-MB-435 [15]): 11.92
- Activity (SNB-75 [16]): 29.56%
